Apaf1 inhib: blocks human Apaf-1 apoptosome activity; O14727; reconstituted apoptosome caspase-3 activity, DEVD-Rh110 fluorescence; inhibition, % at 20 µM; 330,000 tested, 0.71% active; active = inhibition of at least 40% at 20 µM;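 also: plate controls were DMSO wells for no effect and DEVD-CHO caspase inhibitor wells for full effect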
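Material: reconstituted apoptosome with Apaf-1, cytochrome c, caspase-9, procaspase-3, dATP. Technique: Rh110 fluorescence intensity. Buffer or medium: pH 7.5 Hepes buffer with CHAPS, BSA, DTT. Times: 30 min plus 50 min, RT.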
GSTO1 counter: GSTO1 inhibition, counter-screen for RBBP9 inhibitors. AID 1974. P78417. inhibition, % at 5.96 µM. recombinant GSTO1, activity-based probe fluorescence polarization. 300,000 tested, 1.1% active;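 active = inhibition above the campaign mean inhibition plus 3 SD, cut at about 35% in these data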;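 also: 0% = GSTO1-1 with DMSO and 100% = wells lacking GSTO1-1 enzyme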
Target sequence (P78417 whole entry, looked up): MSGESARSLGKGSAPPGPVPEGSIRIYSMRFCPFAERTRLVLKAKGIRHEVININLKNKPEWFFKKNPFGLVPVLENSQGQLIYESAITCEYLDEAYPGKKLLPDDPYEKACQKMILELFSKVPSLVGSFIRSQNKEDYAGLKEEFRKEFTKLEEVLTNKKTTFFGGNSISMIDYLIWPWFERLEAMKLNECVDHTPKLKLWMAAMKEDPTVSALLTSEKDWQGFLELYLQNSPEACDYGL
TDP2 absorb: TDP2 (human) inhibition, absorbance primary screen; O95551; recombinant TDP2, T5PNP hydrolysis, p-nitrophenol absorbance 415 nm; inhibition, % at 12.8 µM; 370,000 tested, 0.34% active; AID 720702;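 active = inhibition above the mean of all tested compounds plus 3 SD, set per campaign, cut at about 25% in these data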;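 also: 0% = DMSO with enzyme and 100% = buffer with substrate but no TDP2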
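test system = human TDP2 enzyme | input = TDP2 enzyme at 120 nM final | medium = 50 mM Tris-HCl pH 7.5 with Mg2+, KCl, DTT, BSA | also added = T5PNP substrate, 5 mM | times = 2 h at 37 °C | technique = epi absorbance | benchmarks = high control without enzyme, low control DMSO plus TDP2 | replication = each compound tested once, singlicate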
PP5 primary: PP5 (human) phosphatase inhibition; inhibition, % at 6.7 µM; purified PP5c, OMFP substrate fluorescence; 320,000 tested, 0.18% active; AID 1987;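 active = inhibition above the campaign's mean inhibition across all tested compounds plus 3 SD, cut at about 9.5% in these data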;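 also: 0% = DMSO only and 100% = 100 µM cantharidin control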
PP1 inh: blocks human PP1-alpha phosphatase, a PP5 counter-screen | P62136 | purified PP1alpha, OMFP fluorescence | inhibition, % at 6.7 µM | 320,000 tested, 0.9% active;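 active = inhibition above the mean inhibition of all tested compounds plus 3 SD, computed separately for each screening campaign, cut at about 15% in these data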
Target sequence (P62136 whole entry, looked up): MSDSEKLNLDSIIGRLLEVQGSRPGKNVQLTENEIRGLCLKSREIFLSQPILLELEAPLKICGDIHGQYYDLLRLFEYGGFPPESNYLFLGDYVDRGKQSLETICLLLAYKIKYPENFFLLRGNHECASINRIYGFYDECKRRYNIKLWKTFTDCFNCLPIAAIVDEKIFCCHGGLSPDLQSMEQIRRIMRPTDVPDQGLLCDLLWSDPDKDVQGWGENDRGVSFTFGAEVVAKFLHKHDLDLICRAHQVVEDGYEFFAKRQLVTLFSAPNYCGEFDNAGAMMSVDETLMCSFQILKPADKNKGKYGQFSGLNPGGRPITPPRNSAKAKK
GSTO1 confirm: GSTO1 (human) inhibition, confirmation | recombinant GSTO1, probe fluorescence polarization | 2,400 tested, 54% active | shares compounds with GSTO1 counter | inhibition, % at 5.96 µM;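 active = inhibition above the primary screen's cutoff, its mean inhibition plus 3 SD, cut at about 35% in these data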;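 also: loss of polarization as inhibitors block binding of rhodamine sulfonate ester activity probe; 0% = GSTO1 with DMSO and 100% = wells lacking GSTO1 enzyme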
GSTO1 ABPP inh: inhibitors of recombinant human GSTO1; inhibition, % at 1 µM; gel ABPP SE-Rh probe fluorescence; 130 tested, 30% active; shares compounds with GSTO1 counter; AID 463110;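 active = inhibition of the enzyme GSTO1 above about 75%, limit read from the data; inactive = inhibition below that limit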
PP5 conf: PP5 (human) inhibition, confirmation | shares compounds with PP5 primary | Purified PP5, fluorogenic phosphatase substrate, fluorescence | inhibition, % at 6.7 µM | 460 tested, 22% active; in the data active = inhibition above about 9.5%
PP1 counter 3x: PP1 phosphatase inhibition, counter-screen for PP5 inhibitors | shares compounds with PP5 primary | PP1 enzyme, fluorescent phosphatase substrate | inhibition, % at 6.7 µM | 460 tested, 4% active | AID 2355; in the data active = inhibition above about 16%
PP1 inh confirm: human PP1 phosphatase inhibition, confirmation; 1,900 tested, 52% active; purified PP1alpha, OMFP substrate fluorescence; shares compounds with PP1 inh; inhibition, % at 6.7 µM;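 active = mean PP1 inhibition above a set limit taken from the earlier primary screen, cut at about 15% in these data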
PP5 inh counter: inhibits human PP5 phosphatase in PP1 counter-screen; purified PP5c, OMFP fluorescence; 1,900 tested, 4% active; AID 2360; inhibition, % at 6.7 µM; shares compounds with PP1 inh;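 active = mean PP5 inhibition over triplicate wells above about 9.5% taken from the earlier PP1 screen, limit read from the data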
Apaf-1 inh conf: confirmation of Apaf-1 inhibitors; shares compounds with Apaf1 inhib; reconstituted apoptosome, caspase-3 DEVD-Rh110 fluorescence; inhibition, % at 20 µM; 1,800 tested, 25% active; AID 504614;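 active = mean inhibition of at least 40% at 20 µM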;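 also: plate controls were DMSO wells for no effect and DEVD-CHO caspase inhibitor control wells for full effect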
Rh110 interf inh: interferes with Rh110 fluorescence, flagging false Apaf-1 inhibitors. Rh110 fluorescence interference, quenched caspase reaction. 1,800 tested, under 10 active. activation (fluorescence interference), % at 20 µM. shares compounds with Apaf1 inhib;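 active = signal rise of 40% or more at 20 µM, treated as a fluorescence artifact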
Fluor interf inh: counter-screen for Apaf-1 inhibitors: fluorescence interference, dose response. shares compounds with Apaf1 inhib. fluorescence interference counterscreen, Apaf-1 assay format. IC50, µM. 460 tested, under 10 active. AID 588538; call rule not given here
Active calls of the source: *; . = no result shown. A selection: hits, their analogues and other compounds. The true share with any hit is near 2.1%.

SMILES	Apaf1 inhib	GSTO1 counter	TDP2 absorb	PP5 primary	PP1 inh	GSTO1 confirm	Apaf-1 inh conf	Rh110 interf inh	others
CCOc1ccc2nc3cc(NCc4ccc(OC)cc4)ccc3c(N)c2c1	96*	50*	.	15*	65*	32	82*	-4	PP1 inh confirm=16*;PP5 inh counter=38*;Fluor interf inh=>100
COc1cccc(-c2ccc(NC(=O)C3CCCN(Cc4ccccn4)C3)cc2)c1 (centres undefined)	.	.	8	.	.	.	.	.
CCn1nc([N+](=O)[O-])c(C(C#N)c2nc3cc(C(F)(F)F)ccc3s2)c(Cl)c1=O (centres undefined)	7	51*	22	7	22*	51*	.	.	PP1 inh confirm=22*;PP5 inh counter=5
CCOC(=O)c1c2ccc(OCC(=O)N/N=C/c3ccc(C)cc3)cc2n2ccccc12	35	15	16	0	-2	.	.	.
O=C(CSc1nnc2ccccn12)NNC(=O)c1ccc(Cl)cc1	-2	6	-6	-2	-6	.	.	.
O=C(O)c1cccc(NC2=C(n3nnc4ccccc43)C(=O)c3ccccc3C2=O)c1	58*	62*	22	2	0	45*	64*	7	Fluor interf inh=>100
COc1cccc(C(=O)NNC(=O)c2ccccc2)c1	-1	.	18	.	.	.	.	.
Cc1ccc(NC(=O)c2cccc(NC(=O)/C=C/c3ccco3)c2)cc1C	8	-37	6	6	3	.	.	.
Cc1[nH][nH]c(=O)c1C(c1ccc(-c2cccc(Cl)c2)o1)c1c(C)[nH][nH]c1=O	87*	72*	.	1	6	57*	41*	-2	Fluor interf inh=>100
O/C=c1\ccc2cccc3nc(C(F)(F)F)nc1c23	79*	64*	-4	-1	8	76*	86*	-40	Fluor interf inh=20*
CCc1ccc(S(=O)(=O)/N=C2\C=C(Nc3ccc(O)cc3)C(=O)c3ccccc32)cc1	95*	87*	.	6	8	87*	96*	5	Fluor interf inh=>100
CN1CCN(S(=O)(=O)c2cccc(C(=O)Nc3ccccc3N3CCCCC3)c2)CC1	22	0	-1	0	1	.	.	.
Cc1ccc(Cl)cc1NC1=C/C(=N\S(=O)(=O)c2cccs2)c2ccccc2C1=O	95*	74*	23	11*	2	94*	97*	0	PP5 conf=42*;PP1 counter 3x=11;Fluor interf inh=>100
COc1ccc(N2CCN(c3ccc(NC(=O)/C=C\C(=O)O)cc3)CC2)cc1	-2	74*	4	1	20*	3	.	.	PP1 inh confirm=-4;PP5 inh counter=-5
C=CCOC(=O)N[C@H](c1ccccc1)[C@H](C)/C=C/CC(=O)OC	.	.	2	.	.	.	.	.
Cc1cc(C(=O)CN2C(=O)CN(C)C2=O)c(C)n1-c1cccc(S(=O)(=O)N2CCOCC2)c1	1	-5	3	-3	-3	.	.	.
CCOC(=O)c1c(C)oc2c1c(C=NCCC(=O)O)c(O)c1ccccc12	81*	43*	-3	2	-4	47*	59*	2	Fluor interf inh=>100
O=[N+]([O-])c1cc(Br)c(O)c(C=Nc2ccc(N3CCOCC3)cc2)c1	68*	72*	21	4	2	-14	15	2
CC(C)CCn1c(N)c(S(=O)(=O)c2cccs2)c2nc3ccccc3nc21	51*	57*	2	10*	3	-7	28	2	PP5 conf=7;PP1 counter 3x=4
Cc1ccc(NC2=C/C(=N\S(=O)(=O)c3cccs3)c3ccccc3C2=O)c(C)c1	95*	81*	.	6	9	89*	95*	-1	Fluor interf inh=>100
CCOC(=O)c1c(C)n(-c2ccc(C)cc2)c2c(C(C(C)=O)C(=O)O)c(Br)c(O)c(O)c12 (centres undefined)	50*	64*	1	2	5	8	62*	5	Fluor interf inh=>100
O=C1c2ccccc2-c2onc3ccc(NCc4ccco4)c1c23	69*	100*	.	-7	-7	53*	30	-50
COCCn1c(=O)[nH]c(=O)c2c1nc(-c1ccc(-c3ccc(Cl)cc3[N+](=O)[O-])o1)n2Cc1ccccc1	39	60*	1	5	18*	4	.	.	PP1 inh confirm=38*;PP5 inh counter=6
N#CCC[C@@H]1CC[C@]2(CCCN(S(=O)(=O)C3CCCCC3)C2)O1	.	.	4	.	.	.	.	.
COc1cccc(/C=C2\CC3(OC(=O)C(C)(C)C)CCCN2C3)c1 (centres undefined)	.	.	0	.	.	.	.	.
SMILES	Apaf1 inhib	GSTO1 counter	TDP2 absorb	PP5 primary	PP1 inh	GSTO1 confirm	Apaf-1 inh conf	Rh110 interf inh	others
Cc1ccc2c(c1)c(=O)c1c3n2CCN(C(=O)CCl)C3CC1 (centres undefined)	64*	66*	21	1	5	80*	18	-7	GSTO1 ABPP inh=63
O=C(O)C1Nc2ccc(Br)cc2C2C=CCC12 (centres undefined)	10	51*	.	2	38*	49*	.	.	PP1 inh confirm=6;PP5 inh counter=-2
CC(=O)Nc1ccc(NC(=O)CSc2nnc(-c3cccs3)o2)cc1	.	.	-6	.	.	.	.	.
CC(C)(C)c1ccc(S(=O)(=O)N2CCC(C(=O)NCCC3=CCCCC3)CC2)cc1	.	.	0	.	.	.	.	.
CCC(C)(C)NC(=O)C(c1cccn1C)N(Cc1ccccc1)C(=O)Cn1nnc2ccccc21 (centres undefined)	.	.	-7	.	.	.	.	.
O=C(N/N=C/c1cccc(F)c1)c1cc(-c2ccco2)nc2ccccc12	30	41*	4	-4	31*	25	.	.	PP1 inh confirm=11;PP5 inh counter=-2
Cc1c2ccccc2nc2c(F)c(NCCO)c(F)c(F)c12	54*	62*	13	-1	9	13	22	0
CC1(C)CC(=O)C(C=Nc2ccc(O)c(N=CC3=C(O)CC(C)(C)CC3=O)c2)=C(O)C1	47*	85*	-11	3	3	67*	17	1

Screening data as filed in PubChem BioAssay.
